We go through seven compounds from paper PMC5651997 (Chemosphere, 2017).

In series [1] the test system is D. magna. Description: 48 h acute toxicity test, single chemicals. In kind it is in vivo, Daphnia magna. To be noted: for LC50: read-out: LC50 (μM)(95% CI).
Series [2] can be described thus: 48 h acute toxicity test, single chemicals. In kind it is in vivo, Daphnia magna. To be noted: Daphnia magna, in vivo, LC50 (μM)(95% CI).
Series [3] concerns D. magna. In kind it is in vivo, Daphnia magna. The settings on record: neonates, 48 h, 40 μM atrazine.
The test system of a further series is detoxification genes. Description: RNA sequencing, differential gene expression after atrazine exposure. In kind it is in vivo, Daphnia magna. The settings on record: 40 μM atrazine, 96 h.
Series [4] deals with detoxification and sphingolipid homeostasis genes. Description: qPCR confirmation of differential gene expression. In kind it is in vivo, Daphnia magna. To be noted: 20 or 40 μM atrazine, 96 h, at least one of the concentrations. The gist of the method: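 RNA stabilised and stored at −80°C; 2 μg reverse-transcribed with MMLV. SYBR Green qPCR; efficiency from a 1:1–1:1024 dilution series of pooled untreated and treated samples; triplicate 1:15-diluted samples quantified.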
Background: Real-time PCR tracks product formation cycle by cycle.

In another series the test system is Daphnia HR96. The settings on record: ref Karimullina et al., 2012; cited from earlier work.
The mark [5] stands for this setting: neonates (<24 h old), 48 h, chemical individually, (95% CI).
Where [6] appears, read: neonates (<24 h old), 48 h, chemical individually.

Turning to `CCOP(=S)(OCC)Oc1ccc([N+](=O)[O-])cc1` [parathion], the Hillslope with D. magna [1] (setting [5]) is on record as −4.831 (−8.368 to −1.294). Further, in the series on D. magna [1] (setting [6]), the LC50 (in general, the concentration lethal to half of the exposed cells or organisms) is 0.0122 µM.
Take `CC(C)(c1ccc(O)cc1)c1ccc(O)cc1` [BPA, bisphenol A]: the Hillslope in the series with D. magna [1] (setting [5]) is reported as −6.891 (−10.34 to −3.438).
The same measure, in the same setting: under `CCOP(=S)(OCC)Oc1nc(Cl)c(Cl)cc1Cl` [chlorpyrifos] stands −2.498 (−3.795 to −1.496).
For the compound `CCCCCCCCCc1ccc(O)cc1` [p-nonylphenol], in series [2], the 50% lethal concentration (LC50) was 1.94 µM. For the same compound, the Hillslope in the series with D. magna [1] (Daphnia magna, in vivo) is −5.895 (−8.000 to −3.790). In addition, the “drop of LC50 in atrazine-containing binary mixture vs chemical alone” value in the series on D. magna [3] worked out at 25%.
`CCNc1nc(Cl)nc(NC(C)C)n1` [atrazine]: in the series with detoxification genes (glutathione metabolism pathway), the “logFC, GST 1” value was found to be 1.33 and the “logFC, aminopeptidase” value is 1.13. In the series on detoxification genes (of 26,646 genes identified), the “number of significantly down-regulated genes” value was 441 and the “number of significantly up-regulated genes” value is recorded as 675. Moreover, the “expression of two GSTs, cyp370a9, ADH-A and two sphingomyelinases by qPCR” value in series [4] is listed as “significantly up-regulated”. For the same compound, in the series on Daphnia HR96, the “potency for activating Daphnia HR96” value is reported as “greatest potency”.
In the case of `Oc1cc(Cl)ccc1Oc1ccc(Cl)cc1Cl` [triclosan], the Hillslope in the series with D. magna [1] (setting [5]) is recorded as −4.365 (−6.091 to −3.083). Besides, in the series on D. magna [1] (setting [6]), the 50% lethal concentration (LC50) is 1.08 µM.
For `O=S1OCC2C(CO1)C1(Cl)C(Cl)=C(Cl)C2(Cl)C1(Cl)Cl` (centres unmarked) [endosulfan], the Hillslope in the series with D. magna [1] (setting [5]) was −8.310 (−10.52 to −6.098). For the same compound, the “drop of LC50 in atrazine-containing binary mixture vs chemical alone” value with D. magna [3] was 60%.
